Measured values as given in PubChem BioAssay.
Unmarked numbers belong to inactive results. Inconclusive results are not listed. Active and inactive are the calls of the source.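 The calls were made as follows, unless noted: active = RAM network inhibition above 8.4% in each of two replicates, 3 SD over the compound average; inconclusive = above 8.4% inhibition in only one replicate; inactive = 8.4% inhibition or less in each replicate.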

Legend:
[1] = S. cerevisiae growth inhibition in permissive medium (OD615), pilot counter-assay for S. cerevisiae lifespan shortening project, permissive growth control (AID 705;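 active = growth inhibition above 25% in both replicates, a cutoff set 3 SD above the mean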); conditions: OD615, 24 h, at 10 µM, hits give high values
In short: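 System – S. cerevisiae with engineered DeaD lifespan system · Buffer or medium – SC raffinose/galactose permissive medium · Schedule – cells pre-grown 4 h, then 24 h compound exposure, 30 °C humidified · Technique – culture turbidity as optical density at 615 nm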

[2] = S. cerevisiae growth inhibition in restrictive medium, OD615, pilot screen, restrictive growth control, yeast lifespan reduction project (AID 706;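 active = growth inhibition above a set limit, 3 SD over mean compound inhibition, in both replicates, cut at about 43% in these data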;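 also: modified DeaD lifespan yeast strain shifted to restrictive glucose medium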); conditions: OD615, 48 h, at 10 µM, hits give high values
In short: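 Material: engineered S. cerevisiae DeaD strain / Medium: glucose-based CSMM-D restrictive medium / Compound: single dose of 10 µM compound final, 0.25% DMSO / Timing: 4 h pre-incubation, 48 h exposure at 30 °C / Technique: OD615 absorbance reading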

[3] = doxorubicin toxicity protection in MRP-1 cells – H69AR cells, CellTiter-Glo, duplicate, MRP-1 activator project, pilot screen (AID 807;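 active = viability increase at or above a cutoff of the median across tested compounds plus 3 SD, cut at about 8.5% in these data, passing the limit was not always enough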;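 also: compound pretreatment 18-22 h then 72 h combined with doxorubicin; 0% = doxorubicin alone and 100% = vehicle without doxorubicin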); conditions: H69AR viability with doxorubicin, CellTiter-Glo luminescence; at 10 µM; hits give high values
[4] = viability of HCT116 without oncogenic beta-catenin – human colon tumor cells, pilot screen (AID 823;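 active = cell viability at or below a set limit in both duplicate runs, the limit being the all-compound median minus 4 SD, cut at about 23% in these data, passing the limit was not always enough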;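 also: 0% = wells killed by 20 µM Hyamine and 100% = untreated DMSO cell wells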); conditions: HCT116 beta-catenin knockout viability, CellTiter-Glo, 60 h; at 10 µM; hits give low values
[5] = viability of PTEN-null HCT116 cells – cell-based, HCT116 clonal line, CellTiter-Glo, pilot screen (AID 824;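 active = viability at or below 27.92% in each of two runs, the all-compound median minus 4 SD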;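 also: 0% = 20 µM Hyamine control and 100% = vehicle cell control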); conditions: HCT116 PTEN-deleted viability, 60 h, at 10 µM, hits give low values
[6] = RAM signaling pathway blockade in yeast – S. cerevisiae, Pdr1DBD-CYC8 efflux-inhibited sensitized strain, primary screen (AID 1298);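 also: 0% = DMSO untreated cells without growth and 100% = 10 µM 1-NA-PP1 full growth; higher means more yeast growth rescued from 5-FOA killing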; conditions: S. cerevisiae cbk1-as DSE1-URA3 strain, 5-FOA growth OD615, 2 d; at 50 µM; hits give high values

Row | SMILES | growth inhibition [1] [%] | growth inhibition [2] [%] | viability increase [3] [%] | viability [4] | viability [5] | RAM network inhibition [6] [%]
1 | COc1ccc(C(=O)n2nc(C)cc2C)cc1Br | -8.38 | -1.95 | -0.08 | 101% | 99.3% | -0.42
2 | COc1ccc(-c2cc(C(F)(F)F)nc(S(C)(=O)=O)n2)cc1OC | -23.4 | -9.75 | -7.11 | 14.5% (active) | 48.7% | -0.26
3 | O=C(OCC1COc2ccccc2O1)c1c(F)cccc1F (stereo not given) | -5.97 | -0.835 | 2.01 | 93% | 95.8% | 7.73
4 | C#CCSc1nnc(-c2c[nH]c3ccccc23)n1C | 0.22 | 8.42 | -2.77 | 98.3% | 93.5% | -0.92
5 | Cc1cc(Nc2ccc(C)c(Br)c2)n2nc(C)nc2n1 | -12.9 | 10.4 | -5 | 92.1% | 92.8% | 3.87
6 | O=C(Nc1ccccc1-c1nc2ccccc2s1)c1ccco1 | -6.38 | -20.9 | -5.19 | 74.7% | 61.9% | 6.4
7 | CC(=O)NCc1cn2c(C)csc2n1 | -16.9 | -3.26 | -3.88 | 98.1% | 90% | 3.01
8 | COc1ccc(C(=O)c2oc3ccc(Br)cc3c2NC(C)=O)cc1 | -2.44 | -3.18 | -3.96 | 97.7% | 104% | 1.07
9 | CCCSc1nc2c(cnn2-c2ccccc2)c(=O)[nH]1 | -12.6 | -17.8 | -0.89 | 105% | 95.7% | -0.83
10 | Cc1ccc(C)c2[nH]c(=O)c(CCNC(=O)c3cc4ccccc4o3)cc12 | -2.5 | -11.6 | 1.81 | 95.4% | 91.2% | 4.18
11 | CCCOCCOC(=O)c1[nH]c2c(c1C)C(=O)CC(c1cc(OC)ccc1OC)C2 (stereo not given) | -12.2 | -4.79 | -4.21 | 17.3% (active) | 20.6% (active) | 8.16
12 | COC(=O)c1cc(=O)[nH]c(SCc2cccc(C)c2)n1 | -9.72 | -0.94 | -3.27 | 102% | 101% | 6.8
13 | O=C(CSc1oc(-c2ccccc2)nc1S(=O)(=O)c1ccc(F)cc1)NCC1CCCO1 (stereo not given) | 4.64 | 0.925 | -3.53 | 86.3% | 89% | 2.32
14 | CCN(CC)CCn1c(=S)[nH]c2ccccc2c1=O | -8.59 | 6.18 | -1.56 | 103% | 98.1% | 6.58
15 | COc1cc(C(=O)NCCc2cn3ccc(C)cc3n2)cc(OC)c1OC | -4.97 | 4.06 | -4.28 | 96.5% | 95.9% | 2.94
16 | Cc1cccc(-c2nc(CS(=O)CC(=O)N3CCN(C)CC3)c(C)o2)c1 (stereo not given) | -8.17 | -8.82 | -1.78 | 95.9% | 99.5% | 2.3
17 | COC(=O)c1nnc(-c2ccccc2)c(-c2ccccc2)n1 | -20.7 | -24.7 | -1.82 | 104% | 99.5% | 9.17
18 | c1ccc(-c2nc(CSc3nnnn3-c3ccccc3)cs2)cc1 | -8.04 | -0.095 | -2.18 | 99.5% | 93.4% | 7.98
19 | CCOC(=O)c1c(CN2CCCCC2)n(C)c2cc(Br)c(O)c(CN(C)C)c12 | -16.8 | 5.7 | -2.65 | 75.7% | 79.5% | 0.94
20 | Clc1ccc(-c2nnc(SCc3nc(-c4ccccc4)no3)o2)cc1 | -10.1 | -9.97 | -3.34 | 99.2% | 91.7% | 4.9
